Results as given in ChEMBL document CHEMBL1130209, “A novel series of 2,5-substituted tryptamine derivatives as vascular 5HT1B/1D receptor antagonists” (J Med Chem, 1997).

What was measured:
[1] = target: 5-hydroxytryptamine receptor 1B (Homo sapiens) (UniProt P28222); assay: Dissociation equilibrium constant against the vascular 5-hydroxytryptamine 1B like receptor in the rabbit saphenous vein; format: tissue-based; details: Oryctolagus cuniculus, target entry is the homologue from another species
Sequence of 5-hydroxytryptamine receptor 1B (Homo sapiens) (P28222 whole entry): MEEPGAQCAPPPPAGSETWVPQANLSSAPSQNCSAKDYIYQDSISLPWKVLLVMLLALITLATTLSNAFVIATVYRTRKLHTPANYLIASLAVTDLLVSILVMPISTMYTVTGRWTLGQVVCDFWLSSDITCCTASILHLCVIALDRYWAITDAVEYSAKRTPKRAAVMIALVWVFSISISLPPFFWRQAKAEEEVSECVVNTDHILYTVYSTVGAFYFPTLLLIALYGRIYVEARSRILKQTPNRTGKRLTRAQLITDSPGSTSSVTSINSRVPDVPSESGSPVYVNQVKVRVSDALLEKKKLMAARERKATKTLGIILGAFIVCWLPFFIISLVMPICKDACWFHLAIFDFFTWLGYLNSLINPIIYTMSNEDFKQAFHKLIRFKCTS
Procedure, shortened: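 Saphenous vein rings (4–5 mm) from male New Zealand white rabbits, killed with pentobarbitone 80 mg/kg iv and exsanguination, mounted on tungsten wires. Phenoxybenzamine 0.3 μM for 30 min, washed out, 1 μM 5HT viability check. Cumulative 5HT curve, then after 60 min recovery a test compound curve. Non-agonists tested as 5HT antagonists, giving apparent pKB.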

[2] = target: 5-hydroxytryptamine receptor 2B (Homo sapiens) (UniProt P41595); assay: The dissociation equilibrium constant (pKB=-log KB) of compound was determined against the vascular 5-hydroxytryptamine 2B receptor in the endothelium intact rabbit jugular vein.; details: Oryctolagus cuniculus; target entry is the homologue from another species
Sequence of 5-hydroxytryptamine receptor 2B (Homo sapiens) (P41595 whole entry): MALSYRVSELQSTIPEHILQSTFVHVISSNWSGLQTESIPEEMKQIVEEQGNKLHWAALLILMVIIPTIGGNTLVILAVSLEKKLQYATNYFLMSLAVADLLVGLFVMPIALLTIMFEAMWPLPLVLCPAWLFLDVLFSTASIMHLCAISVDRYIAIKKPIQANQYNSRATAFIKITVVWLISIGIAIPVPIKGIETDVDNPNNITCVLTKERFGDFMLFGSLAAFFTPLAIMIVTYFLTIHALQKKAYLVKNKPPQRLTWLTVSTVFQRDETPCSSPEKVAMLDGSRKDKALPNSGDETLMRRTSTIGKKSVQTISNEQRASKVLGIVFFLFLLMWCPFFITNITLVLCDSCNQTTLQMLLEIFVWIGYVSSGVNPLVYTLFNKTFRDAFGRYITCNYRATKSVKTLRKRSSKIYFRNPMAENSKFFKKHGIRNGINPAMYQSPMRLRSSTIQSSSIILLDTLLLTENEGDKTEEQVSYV

[3] = target: 5-hydroxytryptamine receptor 2A (Rattus norvegicus, UniProt P14842); assay: Affinity pKi for 5-hydroxytryptamine 2A receptor was measured in rat cortex homogenates; format: tissue-based
Sequence of 5-hydroxytryptamine receptor 2A (P14842 whole entry): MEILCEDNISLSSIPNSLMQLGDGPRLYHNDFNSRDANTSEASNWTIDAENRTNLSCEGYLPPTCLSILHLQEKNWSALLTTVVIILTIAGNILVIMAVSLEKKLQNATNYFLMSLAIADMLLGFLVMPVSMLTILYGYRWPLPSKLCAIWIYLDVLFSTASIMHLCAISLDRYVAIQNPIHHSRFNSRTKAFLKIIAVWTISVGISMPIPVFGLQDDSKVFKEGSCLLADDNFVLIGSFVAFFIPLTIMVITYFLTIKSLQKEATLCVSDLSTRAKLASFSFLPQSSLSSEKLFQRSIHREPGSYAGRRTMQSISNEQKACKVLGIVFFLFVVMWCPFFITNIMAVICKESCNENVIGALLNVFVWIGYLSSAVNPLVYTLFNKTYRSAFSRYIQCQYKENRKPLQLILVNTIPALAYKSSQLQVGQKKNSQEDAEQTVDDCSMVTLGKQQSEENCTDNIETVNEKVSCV
Procedure, shortened: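 Competition binding with rat cortex homogenate: radioligand near its KD plus a wide range of test drug concentrations in duplicate, 30 min at 27 °C. Buffer 50 mM TRIS-HCl, 5 mM CaCl₂, 0.1% (w/v) ascorbate, 10 mM pargyline. Nonspecific binding defined with excess cold 5HT. Rapid filtration with ice-cold buffer wash, liquid scintillation count. pKi is the mean of at least three estimates.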

[4] = target: Adrenergic receptor alpha-2 (Homo sapiens) (UniProt P08913+P18825+P18089); assay: The dissociation equilibrium constant (pKB=-log KB) of compound was determined against the Alpha-2 adrenergic receptor; format: protein assay; details: Oryctolagus cuniculus
[5] = Half life of compound was determined in rat plasma; format: ADME, organism-based
[6] = The dissociation equilibrium constant (pKB=-log KB) of compound was determined against the Muscarinic acetylcholine receptor M3 in the guinea pig trachea.; details: Cavia porcellus

In the case of `CCOC(=O)c1[nH]c2ccc(CCN3C(=O)CNC3=O)cc2c1CCN(C)C`, the pKB [1] is reported as 7.42, the pKB [2] is reported as < 5 and the Ki [3] is reported as 7.94 µM. For the same compound, the pKB [4] was < 5, the half-life [5] was 15 min and the pKB [6] was < 5.
